Assays:
A549 = experiment: Antiproliferative activity against human A549 cells after 72 hrs by MTT assay; assay type: functional, cell-based; conditions: A549, 72 h
How it was run: (§1)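 A549, HeLa, HepG2 and normal liver L02 cells kept in DMEM with 10% FBS at 37 °C under 5% CO2. Plated at 5×10^3 cells/well for 24 h, then treated with graded concentrations for 72 h. Viability measured by MTT reduction (5 h), formazan dissolved in DMSO and read at 570 nm. Three repeats.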

L02 = experiment: Antiproliferative activity against human L02 cells after 72 hrs by MTT assay; assay type: cell-based; conditions: L02, 72 h; how it was run: as §1
HepG2 = experiment: Antiproliferative activity against human HepG2 cells after 72 hrs by MTT assay; assay type: functional, cell-based; conditions: HepG2, 72 h; how it was run: as §1
HeLa = experiment: Antiproliferative activity against human HeLa cells after 72 hrs by MTT assay; assay type: functional, cell-based; how it was run: as §1
MDA-MB-231 = experiment: Antiproliferative activity against human MDA-MB-231 cells after 72 hrs by MTT assay; assay type: functional, cell-based; conditions: MDA-MB-231, 72 h
How it was run: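 MDA-MB-231 cells grown in DMEM with 10% FBS and penicillin/streptomycin at 37 °C under 5% CO2. Seeded at 5×10^3 cells/well for 24 h, then exposed to compound across a concentration range for 72 h. MTT (5 mg/mL in PBS) added for 5 h, formazan dissolved in DMSO, absorbance read at 570 nm. Three repeats.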

IC50 (A549) [µM]	IC50 (HepG2) [µM]	IC50 (HeLa) [µM]	IC50 (MDA-MB-231) [µM]	SMILES	IC50 (L02) [µM]
40.1	28.4	67.8	52.3	COc1cccc(-c2nc3c([nH]2)c2c4c(ccc2c2occ(C)c32)C(C)(C)CCC4)c1	> 300
24.9	31	157	30.7	Cc1coc2c3ccc4c(c3c3[nH]c(-c5ccc([N+](=O)[O-])cc5)nc3c12)CCCC4(C)C	> 300
63.7	33.9	> 300	48.8	Cc1coc2c3ccc4c(c3c3[nH]c(-c5cccc([N+](=O)[O-])c5)nc3c12)CCCC4(C)C	> 300
4.9	26.3	84.3	20.2	Cc1coc2c3ccc4c(c3c3[nH]c(-c5ccccc5O)nc3c12)CCCC4(C)C	51.9
48.8	25.2	65.3	44.3	Cc1coc2c3ccc4c(c3c3[nH]c(-c5ccc(C(F)(F)F)cc5)nc3c12)CCCC4(C)C	30.7
53.2	65.7	193	116	Cc1coc2c1C(=O)C(=O)c1c-2ccc2c1CCCC2(C)C [TANSHINONE IIA]	78.5
203	24.8	115	23.6	Cc1coc2c3ccc4c(c3c3[nH]c(-c5ccccc5[N+](=O)[O-])nc3c12)CCCC4(C)C	> 300
45.9	126	> 300	110	COc1ccccc1-c1nc2c([nH]1)c1c3c(ccc1c1occ(C)c21)C(C)(C)CCC3	86.8
31.4	43.8	68.8	52.7	Cc1coc2c3ccc4c(c3c3[nH]c(-c5cccc(C(F)(F)F)c5)nc3c12)CCCC4(C)C	54.5
35.3	13.9	62	21.1	COc1ccc(-c2nc3c([nH]2)c2c4c(ccc2c2occ(C)c32)C(C)(C)CCC4)cc1	84
25.6	38.4	61	23.8	Cc1coc2c3ccc4c(c3c3[nH]c(-c5ccccc5C(F)(F)F)nc3c12)CCCC4(C)C	93.9
3.4	4.3	8.66	8.53	COc1cccc2c1C(=O)c1c(O)c3c(c(O)c1C2=O)C[C@@](O)(C(=O)CO)C[C@@H]3O[C@H]1C[C@H](N)[C@H](O)[C@H](C)O1 [DOXORUBICIN]	3.6
18.4	37.1	52.6	25.5	Cc1coc2c3ccc4c(c3c3[nH]c(-c5cccc(O)c5)nc3c12)CCCC4(C)C	32.9
